Bioassay records deposited in PubChem by Columbia University Molecular Screening Center.
Insulin prom act: TRM-6 insulin promoter activation; TRM-6 cells (human fetal islet line), insulin promoter eGFP reporter, imaging; plate-scaled: unstimulated 0, stimulated control 100; activation, % at 2 µM; 130,000 compounds, 0.81% hits;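 active = activation at 2 µM above a set limit, confirmed on inspection of the cell images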;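 also: share of cells whose green reporter signal exceeds an intensity cutoff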
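Assay system: TRM-6 insulin promoter–eGFP reporter cells / Input: 1,000 cells per well / Medium: Low-glucose (5.5 mM) medium with tamoxifen / Also added: tamoxifen inducer, 0.75 µM, in seeding medium / Timing: overnight tamoxifen, then two-day compound incubation at 37 °C / Signal: automated fluorescence imaging of paraformaldehyde-fixed, Hoechst-counterstained cells, green channel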
Numbers without * were called inactive; [ ] = dose if it differs, or a comment. Many of the other results were omitted from the sample, so hits are more common in it than they were.

SMILES	Insulin prom act
CCc1nc2cc([N+](=O)[O-])c([N+](=O)[O-])cc2[nH]1	-75
O=C(Cn1cccc1C(=O)c1ccccc1)NCc1ccc(Cl)cc1	7
CCOc1ccc(C2CC(=O)n3nc(C45CC6CC(CC(C6)C4)C5)nc3S2)cc1OC (centres undefined)	-7
Cc1cccc(OCc2n[nH]c(=S)n2C2CCCCC2)c1	-75
CCN1CCCC1CNCc1cccc(OC)c1OCc1ccc(F)cc1 (centres undefined)	167
CCCN1CCC(N(C)CCc2ccc(OC)c(OC)c2)CC1	127*
CCN=C1SC(C(=O)Nc2cccc(Br)c2)CC(=O)N1CC (centres undefined)	0
CCC(C(=O)NC(C)(C)C)N(C(=O)Cn1nnc(-c2cccs2)n1)c1cnc2ccccc2c1 (centres undefined)	-3
Cc1ccc(NC(=O)c2cc(NC(=O)c3ccccc3C(=O)O)ccc2N2CCCCC2)cc1	6
Cc1nnc(NC(=O)CSc2nnc(C)n2Cc2ccccc2)s1	0
O=C(NC1CCCCC1)n1c(=O)oc2ccccc21	-3
O=C(Nc1cnccn1)Nc1cccc(Cl)c1Cl	-7
CCOC(=O)C1CCCN(S(=O)(=O)c2ccc(C)cc2)C1 (centres undefined)	0
c1ccc(CSc2ccc(-c3cccnc3)nn2)cc1	0
C=CCOc1c(CNc2cccc(C(=O)O)c2)cccc1OCC	3
CCC(C)NS(=O)(=O)c1ccc(S(=O)(=O)N2CCCC3(CCCCC3)C2)cc1 (centres undefined)	143
CCC(=O)Nc1ccc(S(=O)(=O)Nc2ccc(Cl)nn2)cc1	7
CCn1cc(C(=O)NCCc2ccccc2)c(=O)c2cc(S(=O)(=O)N3CCCC3)ccc21	0
CCOC(=O)c1cc2sccc2n1Cc1ccccc1	0
CCN(CC)c1cnn(C/C(=N\OC)c2ccc(Cl)cc2)c(=O)c1Br	136
Cc1cc2c(cc1C)NC(CC(=O)NCc1ccccc1)C(=O)N2 (centres undefined)	106
COc1cc2c3nnc(-c4ccc(F)cc4)c-3cn(Cc3cccc(F)c3)c2cc1OC	809*
CCc1ccc(C(C(=O)NCCOC)N(C(=O)Cn2nnc3ccccc32)c2cccnc2)cc1 (centres undefined)	450*
COc1ccc(S(=O)(=O)Nc2ccc(N(C)C(C)=O)cc2)cc1	103*
C/C(=N\n1cnnc1)c1ccccc1	0
SMILES	Insulin prom act
CCOc1ccc(NC(=O)c2sc(N3CCOCC3)nc2-c2ccccc2)cc1	-6
Cn1cnnc1SCC(=O)N(Cc1ccc2c(c1)OCO2)C1(C(=O)NC2CCCCC2)CCCC1	7
O=S(=O)(c1cccc(-c2nnc3n2CCCCC3)c1)N1CCCC1	0
Cc1c(Cl)cccc1NCC(=O)NN=C1CCCC1	337*
O=c1[nH]c(/C(Cl)=C/c2cc(Cl)ccc2O)nc2cc(Cl)ccc12	-5
C=CCn1c(CNC(=O)c2ccco2)nnc1SCC(=O)c1ccccc1	255*
O=Cc1cn(-c2ccc(F)cc2)c2ccccc12	3
C=C(Cl)COc1ccc2c(CCC)cc(=O)oc2c1	293
C=C(C)c1cccc(C(C)(C)NC(=O)N2CCN(c3ccccc3OC)CC2)c1	-8
O=C(NCCCN1CCOCC1)c1cc(-c2ccccc2)on1	32
CN(C)c1ccc(NC(=O)CC2NCCNC2=O)cc1 (centres undefined)	488*
Oc1ccc(CN2CCN(Cc3ccccc3)CC2)c2cccnc12	-50
COCc1cc(C)nc(SCC[N+](C)(C)CC(=O)Nc2ccccc2)c1C#N	8
C=C(C)CC(NCCc1ccccc1)c1ccco1 (centres undefined)	669*[fluoresces]
N=c1oc2c3c4c(cc2cc1C(=O)Nc1ccccc1)CCCN4CCC3	900*
C=CCSc1ncc(C#N)c(N)n1	8
COc1ccc(CCCC(=O)Nc2ccc(F)cc2)cc1	8
COc1ccc(CCNC(=O)c2cccnc2SC)cc1	-8
N#C/C(=C\c1sc(N2CCOCC2)nc1-c1ccccc1)C(=O)Nc1cccc2ccccc12	223*
CC1CC(C)CN(C(=O)Cn2c(SCC(=O)N3CCc4ccccc4C3)nc3ccccc32)C1 (centres undefined)	107
Cc1cc2cc3c(cc2nc1SCC(=O)Nc1ccccc1)CCC3	7
Cc1ccc(S(=O)(=O)N(C)c2c(C)ccc(S(N)(=O)=O)c2C)cc1	0
COC(=O)c1nn(-c2ccccc2)c(Sc2ccc(Br)cc2)c1/C=N/O	6
N#Cc1nc(-c2ccco2)oc1N1CCC(Cc2ccccc2)CC1	3
Fc1ccc(-c2csc(=S)[nH]2)cc1	279*
SMILES	Insulin prom act
O=C(Nc1ccccc1)Nc1ccccc1C(=O)NCc1ccccc1	77*
O=C1c2ccccc2C(=O)c2c1cccc2N1CCCC1	0
CCOC(=O)CCC(=O)c1c(C)oc2ccc(OC)cc12	50
CN1/C(=C\C=Nc2ccc3ccccc3c2)C(C)(C)c2ccccc21	6
CCOC(=O)CCC(=O)N1CCOCCOCCN(C(=O)CCC(=O)OCC)CCOCCOCC1	0
CCOc1ccc(C(=O)Nc2cc(NC(=O)c3ccc(OCC)c(Cl)c3)cc(C(=O)O)c2)cc1Cl	-6
COc1ccc(N/N=C(/C(N)=O)C2=NC(C)(C)Cc3ccccc32)cc1	3
O=c1oc2ccccc2cc1-c1ccc(O)cc1O	-7
O=C(O)CS(=O)(=O)CC(=O)NCc1cccc(C(F)(F)F)c1	-6
COc1cccc(-c2nnc(SCC(=O)NCc3ccc4c(c3)OCO4)n2Cc2ccco2)c1	-4
COCCCN(C(=S)Nc1cccc(Cl)c1)C(C)c1ccncc1 (centres undefined)	5
CC1CN(c2nc3ccccc3cc2-c2ccccc2)CC(C)O1 (centres undefined)	-8
CCNS(=O)(=O)c1ccc(NC(=O)c2ccccc2OCC)cc1	206
O=C(COC(=O)C1CC2C=CC1C2)NCc1ccccc1Cl (centres undefined)	7
Cc1ccc(CNC(=O)Cn2cccc2C(=O)c2ccccc2)cc1	5
CCOC(=O)c1c(C)oc2ccc(OC(=O)c3cccs3)cc12	7
CC(C)(C)NC(=O)C(=O)NN=C1CCCCCCCCCCC1	-8
COc1ccc(C(=O)NCc2nnc(SCC(=O)Nc3nc4ccc(C)cc4s3)o2)cc1OC	0
N#Cc1ccsc1NC(=O)CN1CCN(S(=O)(=O)c2ccccc2C(F)(F)F)CC1	3
COc1ccc(-c2nnc(SCc3cc(C)ccc3C)n2N)cc1	-9
NS(=O)(=O)c1cccn1-c1ncc(C(F)(F)F)cc1Cl	-7
Cc1ccc(N=Nc2ccc(O)c3ncccc23)cc1	123
COC(=O)CSc1nc(-c2ccccc2)nc2ccccc12	-5
O=C1/C(=C/c2ccco2)CCC1C1CCCC1 (centres undefined)	-7
CCc1nnc(NC(=O)C2COc3ccccc3O2)s1 (centres undefined)	-5
SMILES	Insulin prom act
CN(C(=O)CSc1nc(-c2ccccc2)cn1N)C(c1ccccc1)c1ccccc1	82*
CCOC(=O)c1cnc(SCc2ccc(C(C)(C)C)cc2)nc1N	514*
CN(C(=O)COC(=O)/C=C/c1ccc(S(=O)(=O)N2CCc3ccccc32)cc1)C1CCS(=O)(=O)C1 (centres undefined)	0
Cc1ccc(S(=O)(=O)Nc2ccccc2C(N)=O)cc1	403*
COc1ccc(N2C(=O)CSC2c2ccccc2[N+](=O)[O-])cc1 (centres undefined)	0
O=C(CN1CCCc2ccccc21)NCc1ccc2c(c1)OCO2	-9
